Calls of active or inactive are those of the source. The rule behind the calls is not given here.
Key:
dengue virus type 2 [1] = test: Antiviral activity against eGFP-fused Dengue virus 2 infected in human BE(2)-C cells assessed as viral infection level by measuring intensity of eGFP emission from infected cells at 1.56 uM incubated for 24 hrs relative to control; format: functional
Method in brief: (§1)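 BE(2)C cells, in RPMI 1640 with 10% FBS, were infected with DENV-2-eGFP reporter virus (MOI 1) for 24 h with or without compound, using DMSO as solvent control. Cells were fixed in 4% paraformaldehyde and stained with Hoechst, then imaged by high-content analysis. eGFP intensity per cell number is given as % of solvent control. Values are means of 3 experiments.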

dengue virus type 2 [2] = test: Antiviral activity against eGFP-fused Dengue virus 2 infected in human BE(2)-C cells assessed as viral infection level by measuring intensity of eGFP emission from infected cells at 3.13 uM incubated for 24 hrs relative to control; format: functional; method in brief: as §1
[3] = Cytotoxicity against human BE(2)-C cells assessed as cell proliferation at 6.25 uM incubated overnight by XTT assay relative to control; format: cell-based; details: read-out: Activity
[4] = target: Calcium/calmodulin-dependent protein kinase type II subunit alpha (Homo sapiens, UniProt Q9UQM7); test: Inhibition of human CaMKIIalpha using calmodulin and syntide-2 incubated for 15 mins by ELISA
Chain of Calcium/calmodulin-dependent protein kinase type II subunit alpha (Q9UQM7 whole entry): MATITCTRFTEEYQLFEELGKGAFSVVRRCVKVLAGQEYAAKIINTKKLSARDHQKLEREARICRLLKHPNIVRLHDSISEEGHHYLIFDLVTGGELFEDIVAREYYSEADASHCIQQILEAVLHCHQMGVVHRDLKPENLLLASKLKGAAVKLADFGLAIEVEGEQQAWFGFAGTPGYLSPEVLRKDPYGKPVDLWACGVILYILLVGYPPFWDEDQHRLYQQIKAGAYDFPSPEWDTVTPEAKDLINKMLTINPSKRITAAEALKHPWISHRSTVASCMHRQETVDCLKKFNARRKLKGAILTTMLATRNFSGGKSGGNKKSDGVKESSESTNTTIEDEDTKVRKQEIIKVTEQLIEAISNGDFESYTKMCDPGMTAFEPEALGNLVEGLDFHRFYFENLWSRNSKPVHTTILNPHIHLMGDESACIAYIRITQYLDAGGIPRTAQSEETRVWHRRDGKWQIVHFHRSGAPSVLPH

| SMILES | Activity (dengue virus type 2 [1]) | Activity (dengue virus type 2 [2]) | viability at 6.25 µM [3] | inhibition [4] | IC50 [4] |
| --- | --- | --- | --- | --- | --- |
| COc1ccc(S(=O)(=O)N(CCCC(=O)C2CCCCC2)c2ccccc2)cc1 | 68.9% | 63.3% | 107% |  |  |
| COc1ccc(S(=O)(=O)N(CCCC(=O)C2CCCC2)c2ccccc2)cc1 | 34.6% | 25.1% |  |  |  |
| COc1ccc(S(=O)(=O)N(CCCC(C)=O)c2ccccc2)cc1 | 92.8% | 100.8% | 106% |  |  |
| O=C(CCCN(c1ccccc1)S(=O)(=O)c1ccc(OC(F)(F)F)cc1)C1CCCC1 | 102.6% | 118.2% | 92.4% |  |  |
| COc1ccc(S(=O)(=O)N(CCCC(O)c2ccc(F)cc2)c2ccccc2)cc1 (configuration not stated) | 59.4% | 48.5% | 76.3% | Active |  |
| Cc1ccc(S(=O)(=O)N(CCCC(=O)C2CCCCCC2)c2ccccc2)cc1 | 93.9% | 76.9% | 99.5% |  |  |
| COc1ccc(S(=O)(=O)N(CCCC(=O)c2ccc(F)cc2)c2ccccc2)cc1 | 55.9% | 39.3% | 56.1% |  |  |
| COc1ccc(S(=O)(=O)N(CCCC(=O)C2CCCCCC2)c2ccc(C3CCCCC3)cc2)cc1 | 36.1% | 13.8% |  |  |  |
| COc1ccc(S(=O)(=O)N(CCCC(=O)C2C3CC4CC(C3)CC2C4)c2ccccc2)cc1 (configuration not stated) | 57.3% | 51.1% | 96.7% |  |  |
| O=C(CCCN(c1ccccc1)S(=O)(=O)c1ccc(Oc2ccccc2)cc1)C1CCCCCC1 | 74.7% | 73.4% | 95.5% |  |  |
| CN([C@@H](Cc1ccc(OS(=O)(=O)c2cccc3cnccc23)cc1)C(=O)N1CCN(c2ccccc2)CC1)S(=O)(=O)c1cccc2cnccc12 | 33.5% | 22.3% | 65.7% |  | 1030 nM |
| COc1ccc(S(=O)(=O)NCCCC(=O)c2ccc(F)cc2)cc1 | 110.1% | 122.6% | 106% | Active |  |
| COc1ccc(S(=O)(=O)N(CCCC(=O)C2CCC2)c2ccccc2)cc1 | 42.8% | 33% | 93.9% |  |  |
| COc1ccc(S(=O)(=O)N(C)CCCC(=O)c2ccc(F)cc2)cc1 | 100% | 100.9% | 106% |  |  |
| COc1ccc(S(=O)(=O)N(CCO)c2ccccc2CN(C)C/C=C/c2ccc(Cl)cc2)cc1 | 30.5% | 14.5% | 84.3% |  |  |
| COc1ccc(S(=O)(=O)N(CCCC(=O)C2CCCCCC2)C2CCCCC2)cc1 | 85.7% | 65.7% | 97.5% |  |  |
| COc1ccc(S(=O)(=O)N(CCCC(=O)C2CCCCCC2)c2ccc3c(c2)CCCC3)cc1 | 87.2% | 21.5% | 104% |  |  |

Reference: ChEMBL document CHEMBL4376891, “Benzenesulfonamide Derivatives as Calcium/Calmodulin-Dependent Protein Kinase Inhibitors and Antiviral Agents against Dengue and Zika Virus Infections” (J Med Chem, 2020)
